Active and inactive are the calls of the source. No cut-off for these calls is given here.
Tests used:
[1] = test system: HCT-116; assay: Cytotoxicity against human HCT116 cells assessed as cell growth inhibition after 3 days by MTT assay; assay type: functional, cell-based; settings: HCT-116, 72 h
In short: (§1)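 Cells grown in RPMI-1640 with 10% FBS, penicillin 100 U/mL and streptomycin, 37 °C, 5% CO2. Exponential-phase cells seeded at 5 × 10⁴–1 × 10⁵ cells/mL, grown overnight, then treated with DMSO-predissolved compounds for 3 days. Medium replaced by MTT for 4 h at 37 °C; formazan dissolved in SDS/DMF/water/acetic acid buffer (pH 4.7); absorbance read at 570 nm. At least three independent experiments.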

[2] = test system: HepG2; assay: Cytotoxicity against human HepG2 cells assessed as cell growth inhibition after 3 days by MTT assay; assay type: functional, cell-based; settings: HepG2, 72 h; in short: as §1
[3] = test system: A549; assay: Cytotoxicity against human A549 cells assessed as cell growth inhibition after 3 days by MTT assay; assay type: functional, cell-based; settings: A549, 72 h; in short: as §1
[4] = molecular target: DNA topoisomerase 2-alpha (Homo sapiens) (UniProt P11388); assay: Inhibition human topoisomerase 2 kDNA decatenation activity at 200 uM
DNA topoisomerase 2-alpha (Homo sapiens), sequence (P11388 whole entry): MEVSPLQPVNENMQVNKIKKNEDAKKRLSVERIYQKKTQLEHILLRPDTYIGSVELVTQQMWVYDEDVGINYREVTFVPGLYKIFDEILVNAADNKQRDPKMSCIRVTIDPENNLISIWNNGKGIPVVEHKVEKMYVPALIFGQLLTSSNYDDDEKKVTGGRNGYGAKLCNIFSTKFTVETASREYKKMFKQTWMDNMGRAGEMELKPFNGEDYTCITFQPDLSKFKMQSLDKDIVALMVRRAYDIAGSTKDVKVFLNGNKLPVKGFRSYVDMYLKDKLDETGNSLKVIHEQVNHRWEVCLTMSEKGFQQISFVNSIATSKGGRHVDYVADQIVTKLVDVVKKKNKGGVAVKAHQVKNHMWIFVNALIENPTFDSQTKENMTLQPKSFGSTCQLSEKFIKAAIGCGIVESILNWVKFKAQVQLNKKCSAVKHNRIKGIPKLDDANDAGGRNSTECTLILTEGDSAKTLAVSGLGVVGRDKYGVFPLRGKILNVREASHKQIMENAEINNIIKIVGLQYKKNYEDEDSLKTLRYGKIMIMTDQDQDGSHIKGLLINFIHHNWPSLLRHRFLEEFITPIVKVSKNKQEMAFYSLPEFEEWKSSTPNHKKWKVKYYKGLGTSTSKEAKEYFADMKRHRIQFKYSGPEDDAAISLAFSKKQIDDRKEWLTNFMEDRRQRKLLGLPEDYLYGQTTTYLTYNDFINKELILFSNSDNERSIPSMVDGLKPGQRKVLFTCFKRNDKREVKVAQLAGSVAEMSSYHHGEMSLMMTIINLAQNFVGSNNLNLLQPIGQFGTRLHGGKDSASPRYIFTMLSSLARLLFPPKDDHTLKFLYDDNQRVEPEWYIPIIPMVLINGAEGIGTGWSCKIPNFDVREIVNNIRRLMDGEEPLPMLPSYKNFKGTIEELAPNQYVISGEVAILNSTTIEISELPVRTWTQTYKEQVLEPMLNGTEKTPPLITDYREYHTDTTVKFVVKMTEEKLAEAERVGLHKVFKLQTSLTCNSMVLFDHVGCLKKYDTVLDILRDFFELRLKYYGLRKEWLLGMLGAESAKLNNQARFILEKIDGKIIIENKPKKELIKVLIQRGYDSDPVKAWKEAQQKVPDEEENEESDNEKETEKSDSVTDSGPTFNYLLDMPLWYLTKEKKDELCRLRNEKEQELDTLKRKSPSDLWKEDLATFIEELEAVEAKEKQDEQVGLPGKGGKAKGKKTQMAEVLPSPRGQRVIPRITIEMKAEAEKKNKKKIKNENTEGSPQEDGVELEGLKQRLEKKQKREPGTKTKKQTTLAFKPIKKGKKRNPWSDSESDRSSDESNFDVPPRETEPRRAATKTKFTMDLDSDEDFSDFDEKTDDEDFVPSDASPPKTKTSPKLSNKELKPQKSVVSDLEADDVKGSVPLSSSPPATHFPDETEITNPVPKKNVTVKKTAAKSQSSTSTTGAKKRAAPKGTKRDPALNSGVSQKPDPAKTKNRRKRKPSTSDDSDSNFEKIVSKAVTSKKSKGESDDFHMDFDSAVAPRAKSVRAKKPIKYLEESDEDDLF

[5] = test system: HCT-116; assay: Cell cycle arrest in human HCT116 cells assessed as accumulation at G2/M phase at 2.5 uM after 24 hrs using propidium iodide by fluorescence flow cytometry; assay type: functional
In short: (§2)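 HCT-116 cells incubated 24 h with test agent at […], stained with propidium iodide; DNA content analysed by fluorescence flow cytometry to give percentage of cells per cell-cycle phase. Values are means of at least three independent experiments.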

[6] = test system: HCT-116; assay: Cell cycle arrest in human HCT116 cells assessed as accumulation at sub G1 phase at 2.5 uM after 24 hrs using propidium iodide by fluorescence flow cytometry; assay type: functional; in short: as §2
[7] = test system: HCT-116; assay: Cell cycle arrest in human HCT116 cells assessed as accumulation at G1 phase at 5 uM after 24 hrs using propidium iodide by fluorescence flow cytometry; assay type: functional; in short: as §2
[8] = test system: HCT-116; assay: Cell cycle arrest in human HCT116 cells assessed as accumulation at S phase at 5 uM after 24 hrs using propidium iodide by fluorescence flow cytometry; assay type: functional; in short: as §2
[9] = test system: HCT-116; assay: Cell cycle arrest in human HCT116 cells assessed as accumulation at G2/M phase at 5 uM after 24 hrs using propidium iodide by fluorescence flow cytometry; assay type: functional; in short: as §2
[10] = test system: HCT-116; assay: Cell cycle arrest in human HCT116 cells assessed as accumulation at sub G1 phase at 5 uM after 24 hrs using propidium iodide by fluorescence flow cytometry; assay type: functional; in short: as §2
[11] = test system: HCT-116; assay: Cell cycle arrest in human HCT116 cells assessed as accumulation at G1 phase at 10 uM after 24 hrs using propidium iodide by fluorescence flow cytometry; assay type: functional; in short: as §2
[12] = test system: HCT-116; assay: Cell cycle arrest in human HCT116 cells assessed as accumulation at S phase at 10 uM after 24 hrs using propidium iodide by fluorescence flow cytometry; assay type: functional; in short: as §2
[13] = test system: HCT-116; assay: Cell cycle arrest in human HCT116 cells assessed as accumulation at G2/M phase at 10 uM after 24 hrs using propidium iodide by fluorescence flow cytometry; assay type: functional; in short: as §2
[14] = test system: HCT-116; assay: Cell cycle arrest in human HCT116 cells assessed as accumulation at sub G1 phase at 10 uM after 24 hrs using propidium iodide by fluorescence flow cytometry; assay type: functional; in short: as §2
[15] = test system: HCT-116; assay: Cell cycle arrest in human HCT116 cells assessed as accumulation at G1 phase at 1.25 uM after 24 hrs using propidium iodide by fluorescence flow cytometry; assay type: functional; in short: as §2
[16] = test system: HCT-116; assay: Cell cycle arrest in human HCT116 cells assessed as accumulation at S phase at 1.25 uM after 24 hrs using propidium iodide by fluorescence flow cytometry; assay type: functional; in short: as §2
[17] = test system: HCT-116; assay: Cell cycle arrest in human HCT116 cells assessed as accumulation at G2/M phase at 1.25 uM after 24 hrs using propidium iodide by fluorescence flow cytometry; assay type: functional; in short: as §2
[18] = test system: HCT-116; assay: Cell cycle arrest in human HCT116 cells assessed as accumulation at sub G1 phase at 1.25 uM after 24 hrs using propidium iodide by fluorescence flow cytometry; assay type: functional; in short: as §2
[19] = test system: HCT-116; assay: Cell cycle arrest in human HCT116 cells assessed as accumulation at G1 phase at 2.5 uM after 24 hrs using propidium iodide by fluorescence flow cytometry; assay type: functional; in short: as §2
[20] = test system: HCT-116; assay: Cell cycle arrest in human HCT116 cells assessed as accumulation at S phase at 2.5 uM after 24 hrs using propidium iodide by fluorescence flow cytometry; assay type: functional; in short: as §2

Structure (SMILES)	IC50 [1] [µM]	IC50 [2] [µM]	IC50 [3] [µM]	other results
COc1cc([C@@H]2c3cc4c(cc3[C@@H](NC(=S)NC(=O)c3ccc(Cl)cc3)[C@H]3COC(=O)[C@H]23)OCO4)cc(OC)c1O	7.2	7.6	11.5	
COc1cc([C@@H]2c3cc4c(cc3[C@@H](NC(=S)NC(=O)c3cccc5ccccc35)[C@H]3COC(=O)[C@H]23)OCO4)cc(OC)c1O	2.2	18.7	6	inhibition [4]: Active
COc1cc([C@@H]2c3cc4c(cc3[C@@H](NC(=S)NC(=O)c3ccccc3C)[C@H]3COC(=O)[C@H]23)OCO4)cc(OC)c1O	4.7	5.2	12.2	
COc1cc([C@@H]2c3cc4c(cc3[C@@H](NC(=S)NC(=O)c3cccc(Cl)c3)[C@H]3COC(=O)[C@H]23)OCO4)cc(OC)c1O	6.8	7.6	17.9	
COc1cc([C@@H]2c3cc4c(cc3[C@@H](NC(=S)NC(=O)c3ccccc3Cl)[C@H]3COC(=O)[C@H]23)OCO4)cc(OC)c1O	7.7	7.7	10.3	
COc1cc([C@@H]2c3cc4c(cc3[C@@H](N)[C@H]3COC(=O)[C@H]23)OCO4)cc(OC)c1O	2.1	1.5	5.2	
COc1cc([C@@H]2c3cc4c(cc3[C@@H](NC(=S)NC(=O)c3cccc(C)c3)[C@H]3COC(=O)[C@H]23)OCO4)cc(OC)c1O	5.5	4.6	13.3	
COc1cc([C@@H]2c3cc4c(cc3[C@@H](NC(=S)NC(=O)c3ccccc3)[C@H]3COC(=O)[C@H]23)OCO4)cc(OC)c1O	6.3	6.1	9.8	Activity [5]: 93.11%; Activity [6]: 0%; Activity [7]: 4.23%; Activity [8]: 0%; Activity [9]: 95.77%; Activity [10]: 0%; Activity [11]: 3.55%; Activity [12]: 0%; Activity [13]: 96.45%; Activity [14]: 0%; inhibition [4]: Active; Activity [15]: 48.6%; Activity [16]: 8.74%; Activity [17]: 42.66%; Activity [18]: 0%; Activity [19]: 1.8%; Activity [20]: 5.09%
COc1cc([C@@H]2c3cc4c(cc3[C@@H](NC(=S)NC(=O)c3ccc(F)cc3)[C@H]3COC(=O)[C@H]23)OCO4)cc(OC)c1O	6.8	8.3	10.8	
COc1cc([C@@H]2c3cc4c(cc3[C@@H](NC(=S)NC(=O)c3ccccc3I)[C@H]3COC(=O)[C@H]23)OCO4)cc(OC)c1O	6.7	6.7	15.1	inhibition [4]: Active
COc1cc([C@@H]2c3cc4c(cc3[C@@H](O[C@@H]3O[C@@H]5CO[C@@H](C)O[C@H]5[C@H](O)[C@H]3O)[C@H]3COC(=O)[C@H]23)OCO4)cc(OC)c1O [ETOPOSIDE]	13.5	4.9	21.4	
COc1cc([C@@H]2c3cc4c(cc3[C@@H](NC(=S)NC(=O)c3ccc(C)cc3)[C@H]3COC(=O)[C@H]23)OCO4)cc(OC)c1O	6.8	3	11.3	
COc1cc([C@@H]2c3cc4c(cc3[C@@H](NC(=S)NC(=O)c3ccccc3Br)[C@H]3COC(=O)[C@H]23)OCO4)cc(OC)c1O	6.2	5.1	11.4	
